Most compounds without a hit are left out; they make up all but 3.8% or so of the library.
DENV2 CPE: DENV2-induced cell death inhibition. DENV2-infected cells, cytopathic effect rescue, plate reader. actives 1.7% (n = 350,000). CPE inhibition, % at 9.99 µM. AID 651640; in the data active = CPE inhibition above about 20%, passing the limit was not always enough; tested in BHK-21 cells;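 note: 0% = median of neutral control wells and 100% = median of positive control wells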
XiGFP reactiv: reactivates the inactive X chromosome in mouse fibroblasts. XiGFP mouse fibroblasts, % GFP-positive cells imaging, 3 d; cells co-treated with 5-aza-dC sensitizer; scaled so ellipticine positive control = 100%. activation, % at 7.58 µM. actives 0.055% (n = 360,000);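 active = mean normalized replicate activation at least 10% and every replicate at or above 10%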;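 note: 0% = median of on-plate neutral control wells and 100% = ellipticine 6 µM median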
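System: 68-5-11 XiGFP fibroblast line; Timing: 3 days compound exposure; Compound dosing: one concentration, pinned; Benchmarks: positive control ellipticine, 6 µM final; Buffer or medium: DMEM containing 5-aza-dC.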
FGF22 binding: FGF22 (human) thermal shift binding | Q9HCT0 | recombinant FGF22 thermal shift, SYPRO orange fluorescence; percent of sucrose octasulfate shift, DMSO zero | activity (Tm shift, normalised), % at 9.99 µM | actives 1.5% (n = 340,000) | AID 651658;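 active = mean Tm shift, scaled 0 neutral to 100 positive control, at about 1.3% or above, every replicate too, limit read from the data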
Target sequence (Q9HCT0 whole entry, looked up): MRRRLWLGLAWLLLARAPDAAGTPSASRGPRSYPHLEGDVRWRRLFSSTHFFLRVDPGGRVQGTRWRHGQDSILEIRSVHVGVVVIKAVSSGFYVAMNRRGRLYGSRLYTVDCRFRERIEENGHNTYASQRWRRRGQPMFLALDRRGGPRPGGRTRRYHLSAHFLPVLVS
ARNT TACC3 PPI: disrupts binding between human ARNT and TACC3; AlphaScreen His-ARNT PAS-B/GST-TACC3 binding, luminescence; TACC3 fragment carries E629A point mutation; inhibition, % at 9.99 µM; actives 0.66% (n = 390,000); AID 623870;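 active = mean inhibition of replicates at least 50% and at least half of replicates each reaching 50%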;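 note: 0% = complete ARNT plus TACC3 wells and 100% = ARNT alone without TACC3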
SIRT5 block: inhibitors of human sirtuin-5 desuccinylase; Q9NXA8; AID 652115; inhibition, % at 15 µM; actives 1.1% (n = 330,000); Purified SirT5, succinyl-peptide AMC, trypsin-coupled fluorescence; in the data active = inhibition above about 15%
Target sequence (Q9NXA8 whole entry, looked up): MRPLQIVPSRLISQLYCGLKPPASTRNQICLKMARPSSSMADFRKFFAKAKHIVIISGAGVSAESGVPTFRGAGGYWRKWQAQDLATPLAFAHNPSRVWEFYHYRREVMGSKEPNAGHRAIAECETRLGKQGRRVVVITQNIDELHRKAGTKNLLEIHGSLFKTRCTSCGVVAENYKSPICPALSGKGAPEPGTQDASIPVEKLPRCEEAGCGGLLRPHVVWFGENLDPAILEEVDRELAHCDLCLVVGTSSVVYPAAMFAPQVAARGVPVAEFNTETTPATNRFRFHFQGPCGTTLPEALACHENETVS
FN deposit inh: fibronectin deposition inhibition; inhibition, % at 12.6 µM; actives 0.086% (n = 350,000); AH1F fibroblasts, Alexa488-fibronectin deposition fluorescence, overnight;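 active = mean inhibition across replicates of 30% or more, regardless of how many single replicates reach that level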;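 note: positive control wells lacked labelled fibronectin entirely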
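test system = AH1F fibroblasts assembling fluorescent fibronectin matrix | quantity = 10000 AH1F cells per well | buffer or medium = DMEM plus 2% serum, read in PBS | doses = single dose, pinned | incubation = 1 h cell attachment, overnight exposure to compound and label | detection = fluorescence at 485 nm excitation, 525 nm emission | read-out basis = inhibition from reduced deposited-fibronectin fluorescence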
* marks the source's active call; other numbers are inactive results.

`O=C(Nc1ccccc1NC(=O)c1csnn1)c1csnn1` gave DENV2 CPE -4, XiGFP reactiv 0, FGF22 binding 43*, ARNT TACC3 PPI 2, SIRT5 block 1 and FN deposit inh -9.
`O=C(CN1CCCC1)Nc1ccc(Oc2ccc(NC(=O)CN3CCCC3)cc2)cc1` gave ARNT TACC3 PPI 4 and FN deposit inh 30*.
Nc1nc(-c2ccccc2)c(-c2ccccc2)n1N was read as DENV2 CPE 0, XiGFP reactiv 0, FGF22 binding 0, ARNT TACC3 PPI 19, SIRT5 block 2 and FN deposit inh -5.
`C[C@@H]1CN([C@@H](C)CO)C(=O)c2cccc(NS(=O)(=O)c3ccccc3)c2O[C@H]1CN(C)C(=O)Nc1ccc2c(c1)OCO2` gave DENV2 CPE 11, XiGFP reactiv -1, FGF22 binding 0, ARNT TACC3 PPI 1 and SIRT5 block 0.
For C[C@@H]1CN([C@H](C)CO)C(=O)c2cc(NC(=O)c3ccncc3)ccc2O[C@@H]1CN(C)Cc1ccc2c(c1)OCO2 the results were DENV2 CPE 0, FGF22 binding 0, ARNT TACC3 PPI -10 and SIRT5 block 2.
CCCCNc1cc(NC(C)=O)cc2cc(OC)c(OC)cc12 was read as ARNT TACC3 PPI 3.
For O=[N+]([O-])c1cccc(COc2cccc(CN3CCCC3)c2)c1 the results were DENV2 CPE -4, XiGFP reactiv 0, FGF22 binding 0, ARNT TACC3 PPI 3, SIRT5 block 0 and FN deposit inh -3.
For O=C(Nc1ccccc1Cl)c1sccc1-c1ccccc1 the results were DENV2 CPE -7, FGF22 binding 0, ARNT TACC3 PPI -8, SIRT5 block 79* and FN deposit inh 7.
Screening O=C(CN1CCCCCC1)N1c2ccccc2C=Cc2ccccc21 returned ARNT TACC3 PPI 1, SIRT5 block -1 and FN deposit inh -3.
Screening CC(C)c1ccc(NC(=O)N2CCc3ccccc3C2)cc1 returned DENV2 CPE -9, XiGFP reactiv 0, FGF22 binding 0, SIRT5 block -2 and FN deposit inh 7.
For C[C@@H]1CCCCO[C@H](CN(C)Cc2ccncc2)[C@H](C)CN([C@H](C)CO)C(=O)c2cc(NC(=O)Nc3ccc4c(c3)OCO4)ccc2O1 the results were DENV2 CPE -1, XiGFP reactiv 0, FGF22 binding 1, ARNT TACC3 PPI -1 and SIRT5 block 2.
Screening C=CCn1c(SCC(=O)c2ccc(O)c(O)c2)nnc1-c1ccc(C)cc1 returned DENV2 CPE -11, XiGFP reactiv 0, FGF22 binding 0, ARNT TACC3 PPI -3, SIRT5 block 44* and FN deposit inh -14.
`Cc1cccc(-c2ncc(CN3CCN(CC(C)C)C(CCO)C3)cn2)c1` (configuration not stated) gave DENV2 CPE 5, XiGFP reactiv 0, FGF22 binding 43*, ARNT TACC3 PPI -1, SIRT5 block 0 and FN deposit inh -3.
COC(=O)c1ccc2nc(-c3ccc(C#N)cc3)c(Cc3cccc(F)c3)n2c1 was read as DENV2 CPE 41*, XiGFP reactiv 0, FGF22 binding 0 and FN deposit inh -2.
Screening COc1ccc(S(=O)(=O)Nc2ccc3c(c2)C(=O)N([C@@H](C)CO)C[C@@H](C)[C@@H](CN(C)Cc2ccncc2)OCCCC[C@H](C)O3)cc1 returned DENV2 CPE 37*, XiGFP reactiv 0, FGF22 binding 0, ARNT TACC3 PPI -18 and SIRT5 block -3.
`Cc1oc(-c2cccc(Cl)c2)nc1CS(=O)(=O)CC(=O)NC1CC1` gave DENV2 CPE 5, XiGFP reactiv 0, FGF22 binding 0, ARNT TACC3 PPI -6, SIRT5 block -4 and FN deposit inh -11.
Screening CC(C)Cc1nc2ccccc2n1CCc1ccccc1 returned DENV2 CPE -2, XiGFP reactiv 0, FGF22 binding 43*, SIRT5 block 1 and FN deposit inh -7.
`COc1ccccc1CN1CC[C@H]2[C@H](CO)Nc3ccc(C#Cc4ccccc4)cc3[C@H]21` gave DENV2 CPE -33, XiGFP reactiv 1, FGF22 binding 0, ARNT TACC3 PPI 13, SIRT5 block 2 and FN deposit inh -8.
Screening O=C(CN1CCCC1)N1c2ccccc2C=Cc2ccccc21 returned DENV2 CPE 0, XiGFP reactiv 0, FGF22 binding 43*, ARNT TACC3 PPI -13, SIRT5 block -9 and FN deposit inh 15.
For CO[C@H](CN(C)S(=O)(=O)c1cccc(Cl)c1)[C@@H](C)CN(C(=O)Nc1ccccc1F)[C@H](C)CO the results were DENV2 CPE -2, XiGFP reactiv 0, FGF22 binding 0, ARNT TACC3 PPI 2, SIRT5 block 4 and FN deposit inh -3.
`O=C(Cc1ccccc1)N[C@H]1C=C[C@@H](CC(=O)N2CCOCC2)O[C@H]1CO` gave DENV2 CPE 53*, XiGFP reactiv 1, FGF22 binding -1, ARNT TACC3 PPI 2, SIRT5 block -6 and FN deposit inh -23.
Screening Cc1ccc(S(=O)(=O)N(CC(=O)N/N=C/c2ccccc2C(=O)O)c2cc(Cl)cc(Cl)c2)cc1 returned DENV2 CPE -3, XiGFP reactiv 0, FGF22 binding 43*, ARNT TACC3 PPI -4, SIRT5 block -3 and FN deposit inh -8.
Screening O=C(CN(Cc1ccccc1)C1=NCCS1)c1ccccc1 returned DENV2 CPE 39*, XiGFP reactiv 0, FGF22 binding 0, ARNT TACC3 PPI -4, SIRT5 block 0 and FN deposit inh -6.
For CCNC(=O)c1cc2c(c(-c3cccc(-c4ccccc4F)c3)n1)[C@@H](CCO)N(C(=O)CC1CC1)C2 the results were DENV2 CPE 2, XiGFP reactiv 0, FGF22 binding 0, SIRT5 block 5 and FN deposit inh 22.
`C=CCNC(=O)[C@@H]1[C@H]2C(=O)O[C@H](c3ccccc3)[C@H](c3ccccc3)N2[C@H](c2ccc(O)cc2)[C@@]12C(=O)Nc1ccc(C#CCC(C(=O)OC)C(=O)OC)cc12` gave DENV2 CPE 32*, FGF22 binding 0, ARNT TACC3 PPI 7 and SIRT5 block 9.

From PubChem
